For 6 compounds, Activity results are on record in ChEMBL document CHEMBL5370638.

SMILES strings stand for the structures. Active and inactive are the calls of the source. The calls are words filed in the database; no cut-off is given here. Numbered stars: 1 amine (or outer) side, 2 acyl side, 3 side chain; on linkers, the order of the positions; unused ones are H or OH. Bridge positions count the residues as written; N and C are the ends. Square brackets hold non-standard residues; d marks the D form. Peptide text beside a SMILES is read from it. AMPB(E) = O=C(c1ccc(/N=N/c2ccc(CN[*:1])cc2)cc1)[*:2]; X3 = O=C(c1ccccc1/N=N\c1ccccc1C(=O)[*:2])[*:1]; X4 = O=C(c1ccccc1/N=N/c1ccccc1C(=O)[*:2])[*:1]; Dap = NC[C@H](N)C(=O)O

What all share (format): functional, cell-based
The target of assay [1] is T1, Vasopressin V1b receptor (Homo sapiens) (UniProt P47901).
T1 sequence (whole entry): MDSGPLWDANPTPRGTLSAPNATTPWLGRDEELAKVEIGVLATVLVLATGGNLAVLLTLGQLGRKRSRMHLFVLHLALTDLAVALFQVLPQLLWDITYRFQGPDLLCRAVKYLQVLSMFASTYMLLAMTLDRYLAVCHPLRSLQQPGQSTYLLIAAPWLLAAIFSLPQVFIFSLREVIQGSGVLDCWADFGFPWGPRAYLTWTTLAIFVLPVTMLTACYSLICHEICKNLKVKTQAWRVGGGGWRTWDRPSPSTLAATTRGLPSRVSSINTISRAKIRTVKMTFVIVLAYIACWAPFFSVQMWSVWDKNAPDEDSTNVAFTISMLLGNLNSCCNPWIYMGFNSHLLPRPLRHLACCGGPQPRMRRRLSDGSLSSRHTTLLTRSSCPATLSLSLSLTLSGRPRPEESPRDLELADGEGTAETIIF
As to the kind of experiment: Activation of human C-terminal GFP-tagged V1b receptor in HEK293 cells assessed as CREB phosphorylation at 1 nM incubated for 60 mins by immunostaining analysis. Put shortly:
(§1)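 HEK293 cells stably expressing human V1bR with C-terminal GFP were plated overnight on poly-D-lysine coverslips and serum-starved for one day. Ligands in serum-free medium were applied for 60 min; the Z-form was diode-activated at 340 nm. Cells were fixed in 4% PFA, immunostained (anti-GFP, anti-pCREB, Hoechst) and imaged confocally. pCREB signal was normalized to medium-only controls; internalization was scored from GFP location.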

The test system of assay [2] is HEK293. As to the kind of experiment: Induction of C-terminal GFP-tagged V1b receptor internalization in HEK293 cells at 1 nM incubated for 60 mins by fluorescence microscopy analysis. As to conditions: Homo sapiens. Put shortly:
as §1

In assay [3] the target is Vasopressin V1a receptor (Homo sapiens) (UniProt P37288). As to the kind of experiment: Agonist activity at human V1a receptor transfected in HEK293 cells upto 10 uM incubated for 1 hr by IP-one HTRF assay. Put shortly:
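Stable HEK293 lines expressing hOTR, hV1aR or hV1bR (10,000 cells/well, 48 h) were preincubated in stimulation buffer for 15 min, then given ligand for 1 h at 37 °C. Z-forms were pre-irradiated at 340 nm for 1 min.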
A general note: In TR-FRET formats the signal depends on donor and acceptor labels being close together.

Assay [4] has the same target. The experiment in a line: Antagonist activity at human V1a receptor transfected in HEK293 cells at 10 uM relative to control. The conditions noted are these: filed as antagonist. Put shortly:
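V1aR-expressing HEK293 cells received VP (1 nM final) premixed with test compound (10 or 100 μM), incubated for 1 h at 37 °C. IP1 accumulation was measured by HTRF (665/615 nm) and normalized to basal (0%) and maximal VP (100%). […] At least three independent experiments were run, each in triplicate.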

Vasopressin V1a receptor (Homo sapiens), sequence (P37288 whole entry, looked up): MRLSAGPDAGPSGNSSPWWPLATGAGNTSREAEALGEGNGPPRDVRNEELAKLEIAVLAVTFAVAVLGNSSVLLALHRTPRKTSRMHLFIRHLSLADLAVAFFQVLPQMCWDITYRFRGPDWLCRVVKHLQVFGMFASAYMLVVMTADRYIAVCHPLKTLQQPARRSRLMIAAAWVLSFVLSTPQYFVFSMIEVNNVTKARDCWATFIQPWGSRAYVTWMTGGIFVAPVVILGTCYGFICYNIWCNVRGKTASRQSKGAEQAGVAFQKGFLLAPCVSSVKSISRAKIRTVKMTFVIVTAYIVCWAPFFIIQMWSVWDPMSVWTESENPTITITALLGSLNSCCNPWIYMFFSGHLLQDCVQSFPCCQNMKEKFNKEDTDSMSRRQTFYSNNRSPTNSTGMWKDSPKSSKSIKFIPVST

Turning to `NC(=O)CC[C@@H]1NC(=O)[C@H](Cc2ccc(/N=N/c3ccccc3)cc2)NC(=O)[C@H](Cc2ccc(O)cc2)NC(=O)[C@@H](N)CSSC[C@@H](C(=O)N2CCC[C@H]2C(=O)N[C@@H](CCCN=C(N)N)C(=O)NCC(N)=O)NC(=O)[C@H](CC(N)=O)NC1=O`, the outcome in assay [1] and in assay [2] was inactive.

For `NC(=O)CC[C@@H]1NC(=O)[C@H](Cc2ccc(/N=N\c3ccccc3)cc2)NC(=O)[C@H](Cc2ccc(O)cc2)NC(=O)[C@@H](N)CSSC[C@@H](C(=O)N2CCC[C@H]2C(=O)N[C@@H](CCCN=C(N)N)C(=O)NCC(N)=O)NC(=O)[C@H](CC(N)=O)NC1=O`, in assay [2], the result was Active. In the case of `NC(=O)CC[C@@H]1NC(=O)[C@H](Cc2ccccc2)NC(=O)[C@H](Cc2ccc(O)cc2)NC(=O)[C@@H](N)CSSC[C@@H](C(=O)NCc2ccc(/N=N/c3ccc(C(=O)NCC(N)=O)cc3)cc2)NC(=O)[C@H](CC(N)=O)NC1=O` (H-CYFQNC[AMPB(E)]G-NH2; disulfide 1-6), in assay [3], the outcome was inactive.

For `NC(=O)CC[C@@H]1NC(=O)[C@H](Cc2ccccc2)NC(=O)[C@H](Cc2ccc(O)cc2)NC(=O)[C@@H](N)CSSC[C@@H](C(=O)NCc2ccc(/N=N/c3ccc(C(=O)N[C@@H](CCCN=C(N)N)C(=O)NCC(N)=O)cc3)cc2)NC(=O)[C@H](CC(N)=O)NC1=O` (H-CYFQNC[AMPB(E)]RG-NH2; disulfide 1-6), in assay [3], the outcome was inactive. As to `NC(=O)CC[C@@H]1NC(=O)[C@H](Cc2ccccc2)NC(=O)[C@H](Cc2ccc(O)cc2)NC(=O)c2ccccc2/N=N\c2ccccc2C(=O)NC[C@@H](C(=O)N2CCC[C@H]2C(=O)N[C@@H](CCCN=C(N)N)C(=O)NCC(N)=O)NC(=O)[C@H](CC(N)=O)NC1=O` (YFQN[Dap]PRG-NH2; linker N-5 via X3), in assay [4], the outcome was Active. On the same count and under the same terms, for `NC(=O)CC[C@@H]1NC(=O)[C@H](Cc2ccccc2)NC(=O)[C@H](Cc2ccc(O)cc2)NC(=O)c2ccccc2/N=N/c2ccccc2C(=O)NC[C@@H](C(=O)N2CCC[C@H]2C(=O)N[C@@H](CCCN=C(N)N)C(=O)NCC(N)=O)NC(=O)[C@H](CC(N)=O)NC1=O` (YFQN[Dap]PRG-NH2; linker N-5 via X4) the value was “Active”.
